Assay results published in ChEMBL document CHEMBL3804828, “2,4,6-Triaminopyrimidine as a Novel Hinge Binder in a Series of PI3Kδ Selective Inhibitors” (J Med Chem, 2016).

What was measured:
[1] = Clearance in Sprague-Dawley rat at 0.44 mg/kg, iv by LC/MS/MS analysis; assay type: ADME, organism-based; details: in vivo
In short: (§1)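 Single intravenous dose of 0.44 mg/kg to Sprague-Dawley rats, formulated at 0.09 mg/mL in 5% ethanol, 75% PEG 400 and 20% citrate buffer (pH 3.0). Three animals per dosing route. Volume of distribution taken at steady state.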

[2] = species on record: Homo sapiens; assay: Selectivity ratio of IC50 for human full length PI3Kalpha catalytic subunit/p85alpha to IC50 for human full length PI3Kdelta catalytic subunit/p85alpha
In short: (§2)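 Ratio calculated from the isoform-specific PI3K IC50 values, with enzyme assays run in quadruplicate.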

[3] = tested on: Hepatocyte; assay: Clearance in human hepatocytes at 1 uM by LC/MS/MS in presence of aldehyde oxidase inhibitor raloxifene; assay type: ADME, cell-based
In short: (§3)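 Human hepatocytes, incubated with and without the aldehyde oxidase inhibitor raloxifene; predicted clearance calculated from turnover.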

[4] = tested on: Liver microsome; assay: Clearance in rat liver microsomes at 1 uM by LC/MS/MS analysis in presence of NADPH generating system; assay type: ADME
[5] = species on record: Homo sapiens; assay: Selectivity ratio of IC50 for human full length PI3Kgamma to IC50 for human full length PI3Kdelta catalytic subunit/p85alpha; in short: as §2
[6] = Half life in Sprague-Dawley rat at 0.44 mg/kg, iv by LC/MS/MS analysis; assay type: ADME, organism-based; details: in vivo; in short: as §1
[7] = species on record: Homo sapiens; assay: Selectivity ratio of IC50 for human recombinant PI3Kbeta to IC50 for human full length PI3Kdelta catalytic subunit/p85alpha; in short: as §2
[8] = Clearance in human hepatocytes at 1 uM by LC/MS/MS analysis; assay type: ADME, cell-based, Hepatocyte; in short: as §3
[9] = Volume of distribution at steady state in Sprague-Dawley rat at 0.44 mg/kg, iv by LC/MS/MS analysis; assay type: ADME, organism-based; details: in vivo, read-out: Vdss; in short: as §1
[10] = biological target: T1, Aldehyde oxidase (Homo sapiens, UniProt Q06278); assay: Drug metabolism in human hepatocytes assessed as aldehyde oxidase mediated (S)-4-Amino-6-((1-(5-chloro-4-oxo-3-phenyl 3,4-dihydroquinazolin-2-yl)ethyl)amino)-2-hydroxypyrimidine-5-carbonitrile formation at 1 uM by LC/MS/MS analysis; assay type: ADME, cell-based, Hepatocyte
T1 sequence (Q06278 whole entry): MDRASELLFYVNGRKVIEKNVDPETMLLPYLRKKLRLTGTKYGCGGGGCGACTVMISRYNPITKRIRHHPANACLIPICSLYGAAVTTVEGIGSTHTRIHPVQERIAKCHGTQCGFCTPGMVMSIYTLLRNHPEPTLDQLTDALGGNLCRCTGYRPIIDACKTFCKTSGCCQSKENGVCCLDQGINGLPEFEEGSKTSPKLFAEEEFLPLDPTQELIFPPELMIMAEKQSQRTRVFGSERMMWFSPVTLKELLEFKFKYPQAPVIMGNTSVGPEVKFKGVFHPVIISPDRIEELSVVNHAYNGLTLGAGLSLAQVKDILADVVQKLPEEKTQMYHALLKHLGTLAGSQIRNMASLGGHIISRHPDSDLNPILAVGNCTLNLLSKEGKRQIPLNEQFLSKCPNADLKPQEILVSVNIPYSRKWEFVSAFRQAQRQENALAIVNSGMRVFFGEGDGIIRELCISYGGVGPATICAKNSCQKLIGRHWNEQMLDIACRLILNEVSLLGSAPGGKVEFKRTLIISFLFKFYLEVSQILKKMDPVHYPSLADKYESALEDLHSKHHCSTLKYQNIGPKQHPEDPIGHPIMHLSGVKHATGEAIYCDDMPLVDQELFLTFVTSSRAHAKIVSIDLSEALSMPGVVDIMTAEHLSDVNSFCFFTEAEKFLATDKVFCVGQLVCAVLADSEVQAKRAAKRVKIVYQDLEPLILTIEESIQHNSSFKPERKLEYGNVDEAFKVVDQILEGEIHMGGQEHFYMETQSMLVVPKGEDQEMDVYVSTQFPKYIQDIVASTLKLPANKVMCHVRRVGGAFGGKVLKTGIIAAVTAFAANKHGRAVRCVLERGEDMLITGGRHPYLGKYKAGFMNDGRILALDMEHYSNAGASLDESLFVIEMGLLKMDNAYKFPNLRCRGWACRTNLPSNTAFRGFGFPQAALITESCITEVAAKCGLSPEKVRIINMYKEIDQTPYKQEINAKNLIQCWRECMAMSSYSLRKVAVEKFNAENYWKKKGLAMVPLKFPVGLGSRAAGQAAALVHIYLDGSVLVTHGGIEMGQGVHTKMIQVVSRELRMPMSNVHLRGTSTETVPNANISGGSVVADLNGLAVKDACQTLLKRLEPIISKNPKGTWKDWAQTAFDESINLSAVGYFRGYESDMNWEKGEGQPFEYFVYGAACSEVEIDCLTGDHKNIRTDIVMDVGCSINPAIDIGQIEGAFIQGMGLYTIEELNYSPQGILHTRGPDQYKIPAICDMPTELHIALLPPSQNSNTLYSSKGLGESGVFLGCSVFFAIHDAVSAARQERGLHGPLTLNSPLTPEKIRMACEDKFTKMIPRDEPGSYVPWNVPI

[11] = tested on: Liver microsome; assay: Clearance in human liver microsomes at 1 uM by LC/MS/MS analysis in presence of NADPH generating system; assay type: ADME
[12] = biological target: PI3-kinase p110-delta/p85-alpha (Homo sapiens, UniProt O00329); assay: Inhibition human full length PI3Kdelta catalytic subunit/p85alpha assessed as formation of PIP3 after 30 mins by europium labeled GRP-based TR-FRET assay; assay type: protein-complex assay
Chain of PI3-kinase p110-delta/p85-alpha (P27986 whole entry): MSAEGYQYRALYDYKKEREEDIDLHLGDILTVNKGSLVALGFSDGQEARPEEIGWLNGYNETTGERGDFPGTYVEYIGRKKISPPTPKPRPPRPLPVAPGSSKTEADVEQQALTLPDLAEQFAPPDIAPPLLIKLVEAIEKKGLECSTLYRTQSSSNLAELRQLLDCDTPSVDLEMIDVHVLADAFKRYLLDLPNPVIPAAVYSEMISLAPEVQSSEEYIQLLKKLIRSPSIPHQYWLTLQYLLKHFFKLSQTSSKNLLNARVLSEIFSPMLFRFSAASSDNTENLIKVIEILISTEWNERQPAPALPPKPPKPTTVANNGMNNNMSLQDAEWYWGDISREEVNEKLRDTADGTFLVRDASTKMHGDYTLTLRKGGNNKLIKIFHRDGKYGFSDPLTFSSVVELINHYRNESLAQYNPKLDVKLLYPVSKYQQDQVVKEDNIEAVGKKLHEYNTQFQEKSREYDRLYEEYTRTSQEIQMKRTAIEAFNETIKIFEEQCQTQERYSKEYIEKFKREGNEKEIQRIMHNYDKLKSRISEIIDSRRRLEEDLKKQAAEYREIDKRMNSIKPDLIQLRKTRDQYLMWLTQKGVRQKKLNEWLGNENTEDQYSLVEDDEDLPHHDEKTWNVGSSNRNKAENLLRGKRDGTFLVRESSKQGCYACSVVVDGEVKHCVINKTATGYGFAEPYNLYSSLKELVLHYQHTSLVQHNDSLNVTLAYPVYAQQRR
Chain of PI3-kinase p110-delta/p85-alpha (O00329 whole entry): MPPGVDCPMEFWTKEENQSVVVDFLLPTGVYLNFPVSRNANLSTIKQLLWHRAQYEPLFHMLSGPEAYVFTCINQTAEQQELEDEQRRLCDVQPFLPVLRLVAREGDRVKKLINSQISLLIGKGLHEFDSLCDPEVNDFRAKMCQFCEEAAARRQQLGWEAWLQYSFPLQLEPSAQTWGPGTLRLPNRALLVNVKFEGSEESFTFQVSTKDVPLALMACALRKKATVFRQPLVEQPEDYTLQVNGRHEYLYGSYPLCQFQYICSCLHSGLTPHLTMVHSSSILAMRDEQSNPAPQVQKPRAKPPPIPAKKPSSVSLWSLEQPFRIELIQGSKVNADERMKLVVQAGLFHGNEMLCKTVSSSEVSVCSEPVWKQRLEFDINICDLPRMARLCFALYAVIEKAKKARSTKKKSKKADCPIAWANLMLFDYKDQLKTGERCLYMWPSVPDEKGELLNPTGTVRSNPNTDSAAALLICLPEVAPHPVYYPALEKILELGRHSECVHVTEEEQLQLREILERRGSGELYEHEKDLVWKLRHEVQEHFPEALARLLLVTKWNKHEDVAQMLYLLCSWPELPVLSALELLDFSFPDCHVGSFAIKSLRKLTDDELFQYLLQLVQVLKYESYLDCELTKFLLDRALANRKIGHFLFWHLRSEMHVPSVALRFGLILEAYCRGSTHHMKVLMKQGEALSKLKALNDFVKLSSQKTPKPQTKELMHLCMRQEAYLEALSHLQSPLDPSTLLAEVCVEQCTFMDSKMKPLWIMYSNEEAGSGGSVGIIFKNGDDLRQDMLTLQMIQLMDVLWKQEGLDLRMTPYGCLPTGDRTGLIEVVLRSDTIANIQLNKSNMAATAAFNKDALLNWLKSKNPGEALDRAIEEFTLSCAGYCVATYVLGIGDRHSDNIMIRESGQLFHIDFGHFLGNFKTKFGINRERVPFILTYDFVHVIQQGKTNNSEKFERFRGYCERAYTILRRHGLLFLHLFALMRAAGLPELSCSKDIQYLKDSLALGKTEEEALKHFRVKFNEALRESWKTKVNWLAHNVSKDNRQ

[13] = biological target: T1, Aldehyde oxidase; assay: Drug metabolism in human hepatocytes assessed as aldehyde oxidase mediated M1 formation at 1 uM by LC/MS/MS analysis; assay type: ADME, cell-based, Hepatocyte
[14] = biological target: T1, Aldehyde oxidase; assay: Drug level in human hepatocytes assessed as aldehyde oxidase-mediated compound formation treated with (S)-4-Amino-6-((1-(5-chloro-4-oxo-3-phenyl-3,4-dihydroquinazolin-2-yl)ethyl)amino)pyrimidine-5-carbonitrile at 1 uM by LC/MS/MS analysis; assay type: ADME, cell-based, Hepatocyte

Ratio IC50 [2] | CLH [3] [mL/min/kg] | Ratio IC50 [5] | Ratio IC50 [7] | CLhep predicted at 1 µM [8] [mL/min/kg] | IC50 [12] [nM] | Drug metabolism [13] | Drug metabolism [14] | SMILES | clearance [1] [mL/min/kg] | Ratio IC50 ([2]; tested as the 2H-labelled form) | CLH [4] [mL/min/kg] | Ratio IC50 ([5]; tested as the 2H-labelled form) | half-life [6] [h] | Ratio IC50 ([7]; tested as the 2H-labelled form) | Vd [9] [L/kg] | Drug metabolism [10] | CLH [11] [mL/min/kg]
2600 | 2.17 | 470 | 330 | 8.5 | 1.2 | metabolite_detected | – | C[C@H](Nc1ncnc(N)c1C#Cc1ccc(F)cn1)c1nc2cccc(Cl)c2c(=O)n1-c1ccccc1 | – | – | – | – | – | – | – | – | –
– | – | – | – | – | – | – | metabolite_detected | C[C@H](Nc1nc(O)nc(N)c1C#N)c1nc2cccc(Cl)c2c(=O)n1-c1ccccc1 | – | – | – | – | – | – | – | – | –
2200 | 1.7 | 60 | 80 | 3.5 | 0.1 | – | – | C[C@H](Nc1nc(N)nc(N)c1C#N)c1nc2cccc(Cl)c2c(=O)n1-c1ccccc1 | – | – | – | – | – | – | – | – | –
860 | 1.3 | 310 | 310 | 4.5 | 11 | – | – | C[C@H](Nc1ncnc(N)c1C(N)=O)c1nc2cccc(Cl)c2c(=O)n1-c1ccccc1 | – | – | – | – | – | – | – | – | –

SMILES | Ratio IC50 [2] | CLH [3] [mL/min/kg] | Ratio IC50 [5] | Ratio IC50 [7] | CLhep predicted at 1 µM [8] [mL/min/kg] | IC50 [12] [nM] | Drug metabolism [13] | Drug metabolism [14] | clearance [1] [mL/min/kg] | Ratio IC50 ([2]; tested as the 2H-labelled form) | CLH [4] [mL/min/kg] | Ratio IC50 ([5]; tested as the 2H-labelled form) | half-life [6] [h] | Ratio IC50 ([7]; tested as the 2H-labelled form) | Vd [9] [L/kg] | Drug metabolism [10] | CLH [11] [mL/min/kg]
C[C@H](Nc1ncnc(N)c1C#N)c1nc2cccc(Cl)c2c(=O)n1-c1ccccc1 | 4600 | 1.5 | 680 | 200 | 14.7 | 0.4 | – | – | 18.3 | 1200 | 3.3 | 420 | 2.6 | 70 | 2.6 | metabolite_detected | 1.7
